Measured values from EPA's CvTdb concentration-time database.

What was measured:
Rat [1] = test: concentration in plasma after dosing; conditions: 2 h; dosed: Wyeth-14643; 2.0 mg/kg; oral; Male; Sprague-Dawley
Rat [2] = test: concentration in plasma after dosing; conditions: dosed: Wyeth-14643, 1.0 mg/kg, oral, Male, Sprague-Dawley
Rat [3] = test: concentration in plasma after dosing; conditions: dosed: Wyeth-14643, 2.0 mg/kg, oral, Male, Sprague-Dawley
Rat [4] = test: concentration in plasma after dosing; conditions: 10 min; dosed: Bis 2-Chloroethoxy Methane; 20 mg/kg; iv; Female; F344
Rat [5] = test: concentration in heart after dosing; conditions: 4 h; dosed: Bis 2-Chloroethoxy Methane; 20 mg/kg; iv; Female; F344
Rat [6] = test: concentration in heart after dosing; conditions: 20 min; dosed: Bis 2-Chloroethoxy Methane; 20 mg/kg; iv; Female; F344
Rat [7] = test: concentration in plasma after dosing; conditions: 3 h; dosed: Bis 2-Chloroethoxy Methane; 20 mg/kg; iv; Female; F344
Rat [8] = test: concentration in liver after dosing; conditions: 40 min; dosed: Bis 2-Chloroethoxy Methane; 20 mg/kg; iv; Female; F344
Rat [9] = test: concentration in liver after dosing; conditions: 3 h; dosed: Bis 2-Chloroethoxy Methane; 20 mg/kg; iv; Male; F344
Rat [10] = test: concentration in thymus after dosing; conditions: 4 h; dosed: Bis 2-Chloroethoxy Methane; 20 mg/kg; iv; Female; F344
Rat [11] = test: concentration in heart after dosing; conditions: 20 min; dosed: Bis 2-Chloroethoxy Methane; 20 mg/kg; iv; Female; F344; remark: listed apart in the source
Rat [12] = test: concentration in thymus after dosing; conditions: 5 h; dosed: Bis 2-Chloroethoxy Methane; 20 mg/kg; iv; Female; F344
Rat [13] = test: concentration in plasma after dosing; conditions: 2 h; dosed: Bis 2-Chloroethoxy Methane; 40 mg/kg; iv; Male; Harlan Sprague Dawley
Rat [14] = test: concentration in plasma after dosing; conditions: 10 min; dosed: Bis 2-Chloroethoxy Methane; 20 mg/kg; iv; Male; F344
Rat [15] = test: concentration in kidney after dosing; conditions: 1 h; dosed: Fluorotelomer alcohol 8+2; 24 mg/kg; oral; Male; Harlan Sprague Dawley
Rat [16] = test: concentration in plasma after dosing; conditions: dosed: Fluorotelomer alcohol 8+2, 40 mg/kg, iv, Male, F344
Rat [17] = test: concentration in plasma after dosing; conditions: dosed: Fluorotelomer alcohol 8+2, 24 mg/kg, oral, Male, Harlan Sprague Dawley
Rat [18] = test: concentration in plasma after dosing; conditions: dosed: Perfluorodecanoic acid, 2 mg/kg, iv, Male, F344
Rat [19] = test: concentration in liver after dosing; conditions: 1848 h; dosed: Perfluorodecanoic acid; 10 mg/kg; oral; Female; Harlan Sprague Dawley
Rat [20] = test: concentration in plasma after dosing; conditions: dosed: Perfluorodecanoic acid, 2 mg/kg, iv, Male, F344; remark: listed apart in the source
Rat [21] = test: concentration in brain after dosing; conditions: 864 h; dosed: Perfluorodecanoic acid; 10 mg/kg; oral; Male; Harlan Sprague Dawley
Rat [22] = test: concentration in plasma after dosing; conditions: 3 h; dosed: Primidone; 30 mg/kg; oral; Female; F344
Rat [23] = test: concentration in heart after dosing; conditions: 4 h; dosed: Thiodiglycolic Acid; 20 mg/kg; iv; Male; Harlan Sprague Dawley
Rat [24] = test: concentration in plasma after dosing; conditions: 20 min; dosed: Thiodiglycolic Acid; 20 mg/kg; iv; Female; F344
Rat [25] = test: concentration in plasma after dosing; conditions: 40 min; dosed: dichloroacetic acid; 40 mg/kg; oral; Female; Harlan Sprague Dawley
human = test: concentration in plasma after dosing; negative times count back from the end of exposure; conditions: dosed: trichloroethylene, 100 ppm, inhalation, duration: 4 hr, person
Summary of the method: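 Points were largely digitised from plot screenshots with WebPlotDigitizer or otherwise copied from tables, and they remain in the units each source reported. They come from published in vivo toxicokinetic studies and two structured collections. Sampling and analytical methods follow each source and were often not reported.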

rat [26] = test: concentration in plasma after dosing; conditions: dosed: trichloroethylene, 600.4 ppm, inhalation, duration: 4 hr, female, Fischer-344

With `Cc1cccc(Nc2cc(Cl)nc(SCC(=O)O)n2)c1C` the concentration in plasma (Rat [1]) was 925 ng/mL, the concentration in plasma (Rat [2]; 0.25 h) was 341 ng/mL and the concentration in plasma (Rat [2]; 4 h) was 214 ng/mL. For the same compound, the concentration in plasma (Rat [3]; 0.25 h) was 912 ng/mL and the concentration in plasma (Rat [3]; 4 h) was 257 ng/mL.
`ClCCOCOCCCl` [Bis 2-Chloroethoxy Methane] gave a concentration in plasma (Rat [4]) of 9960 ng/mL, a concentration in heart (Rat [5]) of 55.5 ng/g and a concentration in heart (Rat [6]) of 6490 ng/g. The concentration in plasma (Rat [7]) was 65.2 ng/mL, the concentration in liver (Rat [8]) was 734 ng/g and the concentration in liver (Rat [9]) was 130 ng/g. For the same compound, the concentration in thymus (Rat [10]) was 76.5 ng/g, the concentration in heart (Rat [11]) was 6800 ng/g and the concentration in thymus (Rat [12]) was 31.7 ng/g. For the same compound, the concentration in plasma (Rat [13]) was 840 ng/mL and the concentration in plasma (Rat [14]) was 11000 ng/mL.
Work on `OCCC(F)(F)C(F)(F)C(F)(F)C(F)(F)C(F)(F)C(F)(F)C(F)(F)C(F)(F)F` [Fluorotelomer alcohol 8+2] yielded a concentration in kidney (Rat [15]) of 1520 ng/g, a concentration in plasma (Rat [16]; 0.25 h) of 12700 ng/mL and a concentration in plasma (Rat [16]; 6 h) of 153 ng/mL. It also gave a concentration in plasma (Rat [17]; 5 min) of 8.46 ng/mL and a concentration in plasma (Rat [17]; 9 h) of 44.8 ng/mL.
In the case of `O=C(O)C(F)(F)C(F)(F)C(F)(F)C(F)(F)C(F)(F)C(F)(F)C(F)(F)C(F)(F)C(F)(F)F` [Perfluorodecanoic acid], the concentration in plasma (Rat [18]; 6 h) was 6490 ng/mL, the concentration in plasma (Rat [18]; 864 h) was 2790 ng/mL and the concentration in liver (Rat [19]) was 26000 ng/g. The concentration in plasma (Rat [20]; 24 h) was 5820 ng/mL, the concentration in plasma (Rat [20]; 1848 h) was 764 ng/mL and the concentration in brain (Rat [21]) was 867 ng/g.
For `CCC1(c2ccccc2)C(=O)NC(=O)NC1=O` [Phenobarbital], the concentration in plasma (Rat [22]) was 640 ng/mL.
For `O=C(O)CSCC(=O)O` [Thiodiglycolic Acid], the concentration in heart (Rat [23]) was 989 ng/g and the concentration in plasma (Rat [24]) was 9230 ng/mL.
Work on `O=C(O)C(Cl)Cl` [dichloroacetic acid] yielded a concentration in plasma (Rat [25]) of 10700 ng/mL, a concentration in plasma (human; 0.25 h) of 5 ng/mL and a concentration in plasma (human; 4 h) of 7 ng/mL. It also gave a concentration in plasma (human; -1 h, during exposure) of 4 ng/mL, a concentration in plasma (human; -2 h, during exposure) of 4 ng/mL and a concentration in plasma (human; -3 h, during exposure) of 4 ng/mL. It also gave a concentration in plasma (human; -3.948 h, during exposure) of 4 ng/mL.
`O=C(O)C(Cl)(Cl)Cl` [trichloroacetic acid] was tested, and the concentration in plasma (rat [26]; 0.1633 h) was 10200 ng/mL, the concentration in plasma (rat [26]; 0.5306 h) was 11400 ng/mL and the concentration in plasma (rat [26]; 0.898 h) was 11800 ng/mL. The concentration in plasma (rat [26]; 1.633 h) was 13400 ng/mL, the concentration in plasma (rat [26]; 2.122 h) was 15800 ng/mL and the concentration in plasma (rat [26]; 5.061 h) was 18300 ng/mL. It also gave a concentration in plasma (rat [26]; 21.1 h) of 5730 ng/mL, a concentration in plasma (rat [26]; 29.06 h) of 2750 ng/mL and a concentration in plasma (rat [26]; 46.08 h) of 1150 ng/mL.
